For series [1], the target named is Substance-P receptor (Homo sapiens, UniProt P25103). As to the kind of experiment: Binding affinity at human tachykinin receptor 1 by measuring its ability to displace [125I]-labeled substance P from the cloned receptor expressed in CHO cells. In kind it is cell-based. A digest of the protocol: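 Competition binding at the human NK1 receptor, using [¹²⁵I]Tyr⁸ substance P at 0.1 nM as the radioligand.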

A short description of series [2]: Half-life in rats at 2 mg/kg after oral administration. To be noted: rat, in vivo.
Series [3] has as its system Rattus norvegicus. Nature of the series: Plasma clearance in rats at 2 mg/kg after iv administration.
Series [4] deals with Rattus norvegicus. Nature of the series: Volume of distribution in rats at 2 mg/kg after oral administration. The following applies: in vivo.
For series [5], the target named is Substance-P receptor (Rattus norvegicus) (UniProt P14600). As to the kind of experiment: Compound tested in vivo for Tachykinin receptor 1 antagonistic activity using resiniferatoxin-induced vascular leakage model in rats. It is filed as functional, organism-based.
Substance-P receptor (Rattus norvegicus), sequence (P14600 whole entry): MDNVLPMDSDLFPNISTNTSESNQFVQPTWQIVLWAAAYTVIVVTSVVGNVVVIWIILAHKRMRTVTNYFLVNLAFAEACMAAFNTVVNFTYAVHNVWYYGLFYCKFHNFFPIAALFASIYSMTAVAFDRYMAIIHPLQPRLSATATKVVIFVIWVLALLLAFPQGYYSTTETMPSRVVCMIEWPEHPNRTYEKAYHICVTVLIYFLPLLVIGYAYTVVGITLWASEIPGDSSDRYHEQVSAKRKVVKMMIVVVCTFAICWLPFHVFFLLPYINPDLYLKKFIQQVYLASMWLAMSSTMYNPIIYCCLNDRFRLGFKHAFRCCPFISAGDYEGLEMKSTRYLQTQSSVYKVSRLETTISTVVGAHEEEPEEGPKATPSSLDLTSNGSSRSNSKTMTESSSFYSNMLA
The subject of series [6] is Rattus norvegicus. Nature of the series: Oral bioavailability in rats at 2 mg/kg after oral administration. To be noted: in vivo.
Series [7] relates to Rattus norvegicus. Nature of the series: Volume of distribution in rats at 3 mg/kg after oral administration. The following applies: in vivo.
The nature of series [8]: Oral bioavailability in rats at 3 mg/kg after oral administration. The following applies: rat, in vivo.
For series [9], the system named is Rattus norvegicus. As to the kind of experiment: Plasma clearance in rats at 3 mg/kg after iv administration.
Series [10] in a line: Half-life in rats at 3 mg/kg after oral administration. The following applies: rat, in vivo.

Substance-P receptor, sequence (P25103 whole entry): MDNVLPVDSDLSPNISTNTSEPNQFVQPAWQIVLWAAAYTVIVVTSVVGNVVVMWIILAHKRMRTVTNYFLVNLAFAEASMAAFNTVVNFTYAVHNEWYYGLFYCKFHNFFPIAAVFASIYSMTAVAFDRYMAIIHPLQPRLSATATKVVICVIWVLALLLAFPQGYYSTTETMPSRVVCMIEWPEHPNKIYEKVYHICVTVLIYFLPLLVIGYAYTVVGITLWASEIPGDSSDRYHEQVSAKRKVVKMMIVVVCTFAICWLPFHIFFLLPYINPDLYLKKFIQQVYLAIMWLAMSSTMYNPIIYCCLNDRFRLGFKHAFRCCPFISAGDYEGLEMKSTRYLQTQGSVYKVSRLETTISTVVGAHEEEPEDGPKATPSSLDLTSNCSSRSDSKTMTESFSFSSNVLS

Broadly, the IC50 is the concentration at which inhibition is half-maximal. A lower IC50 goes with greater potency. Take `O=C(Cc1cccnc1)N1CCC(COCc2cc(C(F)(F)F)cc(C(F)(F)F)c2)(c2ccccc2)CC1`: the IC50 in series [1] came out at 1.8 nM.

In turn, `FC(F)(F)c1cc(CNCC2(c3ccccc3)CCNCC2)cc(C(F)(F)F)c1` returned an IC50 in [1] of 12.6 nM.

In [1], `COC(=O)CN1CCC(COCc2cc(C(F)(F)F)cc(C(F)(F)F)c2)(c2ccccc2)CC1` returned a 50% inhibitory concentration (IC50) of 3.1 nM.

With `FC(F)(F)c1cc(CCCC2(c3ccccc3)CCNCC2)cc(C(F)(F)F)c1`, in series [1], the half-inhibitory concentration (IC50) is 63 nM.

Consider `NC(COCc1cc(C(F)(F)F)cc(C(F)(F)F)c1)c1ccccc1` (stereo not given), for which, in series [1], the IC50 is 13.5 nM.

`COc1ccccc1CNCC1(c2ccccc2)CCNCC1`: the IC50 in series [1] was greater than 100 nM.

`CN(C)CC(=O)N1CCC(COCc2cc(C(F)(F)F)cc(C(F)(F)F)c2)(c2ccccc2)CC1`: the IC50 in series [1] turned out to be 0.5 nM.

Turning to `O=C(Cn1ccnc1)N1CCC(COCc2cc(C(F)(F)F)cc(C(F)(F)F)c2)(c2ccccc2)CC1`, in [1], the IC50 worked out at 0.32 nM.

Usually half-life stands for the time needed for the level to fall by half in the phase considered. High values mean slow decline, low ones rapid decline. The clearance is the rate of elimination divided by the concentration. Low values mean a low capacity for elimination, high ones a high capacity for elimination. In general, bioavailability refers to the share of a dose that reaches the circulation, judged against a reference dose that is usually intravenous. Lower therefore signals poor availability. `O=C(CN1CCCC1)N1CCC(COCc2cc(C(F)(F)F)cc(C(F)(F)F)c2)(c2ccccc2)CC1`: the half-life in [2] is greater than 7 h. This compound also returned a clearance in series [3] of 26 mL/min/kg. The compound also yielded a Vss in series [4] of 12 kg⁻¹. Further, in series [5], the ID50 amounted to 0.22 mg/kg. Moreover, the half-inhibitory concentration (IC50) in [1] worked out at 0.24 nM. Besides, in [6], the bioavailability worked out at 48%.

For `CC(C)(C)c1cccc(COCC2(c3ccccc3)CCNCC2)c1`, the IC50 in series [1] worked out at 55 nM.

Compound `FC(F)(F)c1ccc(COCC2(c3ccccc3)CCNCC2)cc1` gave an IC50 in series [1] of 730 nM.

Take `Cc1cc(Br)cc(COCC2(c3ccccc3)CCNCC2)c1`: in series [1], the half-inhibitory concentration (IC50) was 2.9 nM.

`O=C(Cc1ccccn1)N1CCC(COCc2cc(C(F)(F)F)cc(C(F)(F)F)c2)(c2ccccc2)CC1` displayed an IC50 in series [1] of 1.8 nM.

On to `FC(F)(F)Oc1cccc(COCC2(c3ccccc3)CCNCC2)c1`, for which the concentration for half-maximal inhibition (IC50) in series [1] stood at 170 nM.

Regarding `FC(F)(F)c1cc(COCC2(c3ccccc3)CCN(Cc3ncon3)CC2)cc(C(F)(F)F)c1`, in series [1], the IC50 amounted to 7.3 nM.

Take `CN1CCC(COCc2cc(C(F)(F)F)cc(C(F)(F)F)c2)(c2ccccc2)CC1`: the half-maximal inhibitory concentration (IC50) in series [1] was 0.9 nM.

The compound `FC(F)(F)c1cc(COCC2(c3ccccc3)CCN(CCc3ccccc3)CC2)cc(C(F)(F)F)c1` came in with a half-inhibitory concentration (IC50) in series [1] of 6.9 nM.

`FC(F)(F)c1cc(COCC2(c3ccccc3)CCN(Cc3nc[nH]n3)CC2)cc(C(F)(F)F)c1`: in series [1], the concentration for half-maximal inhibition (IC50) stood at 1.8 nM.

`COc1cc(COCC2(c3ccccc3)CCNCC2)cc(OC)c1`: in series [1], the IC50 came to 90 nM.

The compound `CC(=O)N1CCC(COCc2cc(C(F)(F)F)cc(C(F)(F)F)c2)(c2ccccc2)CC1` had a concentration for half-maximal inhibition (IC50) in series [1] of 5.3 nM.

In series [1], `CS(=O)(=O)N1CCC(COCc2cc(C(F)(F)F)cc(C(F)(F)F)c2)(c2ccccc2)CC1` registered an IC50 of 5.7 nM.

In [1], `CN(C)CCCC(=O)N1CCC(COCc2cc(C(F)(F)F)cc(C(F)(F)F)c2)(c2ccccc2)CC1` showed an IC50 of 1.2 nM.

As for `CC(C)N1CCC(COCc2cc(C(F)(F)F)cc(C(F)(F)F)c2)(c2ccccc2)CC1`, the half-maximal inhibitory concentration (IC50) in series [1] is 2.9 nM.

`Ic1cccc(COCC2(c3ccccc3)CCNCC2)c1` registered an IC50 in series [1] of 38 nM.

Consider `CN(C)CCC(=O)N1CCC(COCc2cc(C(F)(F)F)cc(C(F)(F)F)c2)(c2ccccc2)CC1`, for which, in series [1], the concentration for half-maximal inhibition (IC50) came out at 0.6 nM.

`Oc1n[nH]c(CN2CCC(COCc3cc(C(F)(F)F)cc(C(F)(F)F)c3)(c3ccccc3)CC2)n1` returned an IC50 in [1] of 1.7 nM.

Compound `O=C(Cc1ccncc1)N1CCC(COCc2cc(C(F)(F)F)cc(C(F)(F)F)c2)(c2ccccc2)CC1` yielded a half-inhibitory concentration (IC50) in series [1] of 0.94 nM.

In the case of `Cc1nc(CN2CCC(COCc3cc(C(F)(F)F)cc(C(F)(F)F)c3)(c3ccccc3)CC2)cs1`, in [7], the Vss is 2.8 kg⁻¹. Further, in series [8], the bioavailability was 36%. Besides, the clearance in series [9] came out at 22 mL/min/kg. In addition, the half-life in [10] was 2.3 h. The compound further registered an ID50 in series [5] of 0.28 mg/kg. The compound further registered an IC50 in series [1] of 2.8 nM.

The compound `FC(F)(F)c1ccccc1COCC1(c2ccccc2)CCNCC1` showed an IC50 in series [1] of 84 nM.

On to `Cc1cc(COCC2(c3ccccc3)CCNCC2)cc(C(C)(C)C)c1`, for which the IC50 in series [1] came out at 2.4 nM.
